Legend:
[1] = test system: B16; assay: Cell cycle arrest in mouse B16 cells assessed as accumulation of cells at G1 phase at 5 uM after 72 hrs by propidium iodide staining based flow cytometry (reference value: 24.06%); format: functional
[2] = test system: B16; assay: Cell cycle arrest in mouse B16 cells assessed as accumulation of cells at G2 phase at 1.25 uM after 72 hrs by propidium iodide staining based flow cytometry (reference value: 16.73%); format: functional
[3] = test system: B16; assay: Cell cycle arrest in mouse B16 cells assessed as accumulation of cells at G2 phase at 2.5 uM after 72 hrs by propidium iodide staining based flow cytometry (reference value: 16.73%); format: functional
[4] = test system: B16; assay: Cell cycle arrest in mouse B16 cells assessed as accumulation of cells at G2 phase at 5 uM after 72 hrs by propidium iodide staining based flow cytometry (reference value: 16.73%); format: functional
[5] = test system: B16; assay: Cell cycle arrest in mouse B16 cells assessed as accumulation of cells at S phase at 1.25 uM after 72 hrs by propidium iodide staining based flow cytometry (reference value: 59.21%); format: functional
[6] = test system: B16; assay: Cell cycle arrest in mouse B16 cells assessed as accumulation of cells at S phase at 2.5 uM after 72 hrs by propidium iodide staining based flow cytometry (reference value: 59.21%); format: functional
[7] = test system: B16; assay: Cell cycle arrest in mouse B16 cells assessed as accumulation of cells at S phase at 5 uM after 72 hrs by propidium iodide staining based flow cytometry (reference value: 59.21%); format: functional
[8] = test system: B16; assay: Cell cycle arrest in mouse B16 cells assessed as accumulation of cells at G2/G1 phase at 1.25 uM after 72 hrs by propidium iodide staining based flow cytometry (reference value: 1.83%); format: functional
[9] = test system: B16; assay: Cell cycle arrest in mouse B16 cells assessed as accumulation of cells at G2/G1 phase at 2.5 uM after 72 hrs by propidium iodide staining based flow cytometry (reference value: 1.83%); format: functional
[10] = test system: B16; assay: Cell cycle arrest in mouse B16 cells assessed as accumulation of cells at G2/G1 phase at 5 uM after 72 hrs by propidium iodide staining based flow cytometry (reference value: 1.83%); format: functional
[11] = test system: B16; assay: Induction of apoptosis in mouse B16 cells assessed as viable cells at 1.25 uM after 72 hrs by Annexin V-FITC/propidium iodide staining-based flow cytometry (reference value: […]); format: functional; conditions: B16, 72 h, read-out: Activity
[12] = test system: B16; assay: Induction of apoptosis in mouse B16 cells assessed as early apoptotic cells at 1.25 uM after 72 hrs by Annexin V-FITC/propidium iodide staining-based flow cytometry (reference value: 2.15%); format: functional
Procedure, shortened: (§1)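 B16 cells were treated with vehicle or 1.25, 2.5 or 5 µM for 72 h. Annexin V/PI staining was read by flow cytometry. Values are mean ± SE of at least three independent experiments.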

[13] = test system: B16; assay: Induction of apoptosis in mouse B16 cells assessed as late apoptotic cells at 1.25 uM after 72 hrs by Annexin V-FITC/propidium iodide staining-based flow cytometry (reference value: 3.51%); format: functional; procedure, shortened: as §1
[14] = test system: B16; assay: Induction of apoptosis in mouse B16 cells assessed as necrotic cells at 1.25 uM after 72 hrs by Annexin V-FITC/propidium iodide staining-based flow cytometry (reference value: […]); format: functional; procedure, shortened: as §1
[15] = test system: B16; assay: Induction of apoptosis in mouse B16 cells assessed as viable cells at 2.5 uM after 72 hrs by Annexin V-FITC/propidium iodide staining-based flow cytometry (reference value: […]); format: functional; conditions: B16, 72 h, read-out: Activity
[16] = test system: B16; assay: Induction of apoptosis in mouse B16 cells assessed as early apoptotic cells at 2.5 uM after 72 hrs by Annexin V-FITC/propidium iodide staining-based flow cytometry (reference value: 2.15%); format: functional; procedure, shortened: as §1
[17] = test system: B16; assay: Induction of apoptosis in mouse B16 cells assessed as late apoptotic cells at 2.5 uM after 72 hrs by Annexin V-FITC/propidium iodide staining-based flow cytometry (reference value: 3.51%); format: functional; procedure, shortened: as §1
[18] = test system: B16; assay: Induction of apoptosis in mouse B16 cells assessed as necrotic cells at 2.5 uM after 72 hrs by Annexin V-FITC/propidium iodide staining-based flow cytometry (reference value: […]); format: functional; procedure, shortened: as §1
[19] = test system: B16; assay: Induction of apoptosis in mouse B16 cells assessed as viable cells at 5 uM after 72 hrs by Annexin V-FITC/propidium iodide staining-based flow cytometry (reference value: […]); format: functional; conditions: B16, 72 h, read-out: Activity
[20] = test system: B16; assay: Induction of apoptosis in mouse B16 cells assessed as early apoptotic cells at 5 uM after 72 hrs by Annexin V-FITC/propidium iodide staining-based flow cytometry (reference value: 2.15%); format: functional; procedure, shortened: as §1
[21] = test system: B16; assay: Induction of apoptosis in mouse B16 cells assessed as late apoptotic cells at 5 uM after 72 hrs by Annexin V-FITC/propidium iodide staining-based flow cytometry (reference value: 3.51%); format: functional; procedure, shortened: as §1
[22] = test system: B16; assay: Induction of apoptosis in mouse B16 cells assessed as necrotic cells at 5 uM after 72 hrs by Annexin V-FITC/propidium iodide staining-based flow cytometry (reference value: […]); format: functional; procedure, shortened: as §1
[23] = test system: H22; assay: In vivo antitumor activity […] cells xenografted in mouse assessed as tumor growth inhibitory ratio at 30 mg/kg, ip administered after 7 days of tumor transplantation measured at 25th day after tumor inoculation; format: functional; conditions: 168 h, route intraperitoneal
Procedure, shortened: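 Mice bearing H22 liver cancer, 10 per group. Test article at 30 mg/kg ip. Vehicle 0.5 mL/mouse iv. Cyclophosphamide 30 mg/kg iv as positive control. Tumor weight recorded to give tumor inhibitory ratio.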

[24] = test system: B16; assay: In vivo antitumor activity against mouse B16 cells xenografted in mouse assessed as tumor growth inhibitory ratio at 30 mg/kg, ip administered after 7 days of tumor transplantation measured at 25th day after tumor inoculation; format: functional; conditions: 168 h, route intraperitoneal
[25] = test system: Mus musculus; assay: Toxicity against mouse xenografted […] cells assessed as body weight at 30 mg/kg, ip administered after 7 days of tumor transplantation (reference value: 18.1 to 18.6 gms); format: organism-based; set-up: dose 30 mg/kg, route intraperitoneal; conditions: in vivo, 168 h
Procedure, shortened: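 H22 liver cancer-bearing mice, 10 per group at start and end. Test article given ip at 30 mg/kg, with a vehicle group (0.5 mL/mouse, iv). Body weight was recorded at start and at end, alongside tumor weight.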

[26] = test system: Mus musculus; assay: Toxicity against mouse xenografted with mouse B16 cells assessed as body weight at 30 mg/kg, ip administered after 7 days of tumor transplantation (reference value: 18.2 to 18.3 gms); format: organism-based; set-up: dose 30 mg/kg, route intraperitoneal; conditions: in vivo, 168 h
[27] = Antiproliferative activity against human HL60 cells assessed as growth inhibition after 72 hrs by MTT assay; format: functional, cell-based; conditions: HL-60, 72 h
Procedure, shortened: (§2)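 Values are mean ± S.D. from three different experiments, each performed in triplicate.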

[28] = Antiproliferative activity against human Bel7402 cells assessed as growth inhibition after 72 hrs by MTT assay; format: functional, cell-based; conditions: Bel-7402, 72 h
Procedure, shortened: (§3)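 IC50 is the concentration inhibiting 50% cell growth. Values are mean ± S.D. from three different experiments, each performed in triplicate.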

[29] = Antiproliferative activity against human SF763 cells assessed as growth inhibition after 72 hrs by MTT assay; format: functional, cell-based; conditions: SF763, 72 h; procedure, shortened: as §2
[30] = test system: HeLa; assay: Antiproliferative activity against human HeLa cells assessed as growth inhibition after 72 hrs by MTT assay; format: functional, cell-based; procedure, shortened: as §3
[31] = test system: B16; assay: Antiproliferative activity against mouse B16 cells assessed as growth inhibition after 72 hrs by MTT assay; format: functional, cell-based; conditions: B16, 72 h; procedure, shortened: as §3
[32] = Antiproliferative activity against human HL7702 cells assessed as growth inhibition after 72 hrs by MTT assay; format: cell-based; conditions: L02, 72 h
Procedure, shortened: (§4)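 MTT assay on normal human hepatocyte line HL-7702, with 72 h treatment. Selectivity index is the IC50 in HL-7702 divided by the IC50 in each cancer cell line.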

[33] = Selectivity index, ratio of IC50 for human HL7702 cells to IC50 for human HL60 cells by MTT assay; procedure, shortened: as §4
[34] = test system: Bel-7402; assay: Selectivity index, ratio of IC50 for human HL7702 cells to IC50 for human BEL7402 cells by MTT assay; procedure, shortened: as §4
[35] = Selectivity index, ratio of IC50 for human HL7702 cells to IC50 for human SF763 cells by MTT assay; procedure, shortened: as §4
[36] = test system: HeLa; assay: Selectivity index, ratio of IC50 for human HL7702 cells to IC50 for human HeLa cells by MTT assay; procedure, shortened: as §4
[37] = test system: B16; assay: Selectivity index, ratio of IC50 for human HL7702 cells to IC50 for mouse B16 cells by MTT assay; procedure, shortened: as §4
[38] = test system: B16; assay: Cell cycle arrest in mouse B16 cells assessed as accumulation of cells at G1 phase at 1.25 uM after 72 hrs by propidium iodide staining based flow cytometry (reference value: 24.06%); format: functional
[39] = test system: B16; assay: Cell cycle arrest in mouse B16 cells assessed as accumulation of cells at G1 phase at 2.5 uM after 72 hrs by propidium iodide staining based flow cytometry (reference value: 24.06%); format: functional

C=C(C)[C@@H]1CC[C@]2(C(=O)N3CCOCC3)CC[C@]3(C)[C@H](CC[C@@H]4[C@@]5(C)Cc6nccnc6[C@@](C)(COC(C)=O)[C@@H]5CC[C@]43C)[C@@H]12
Activity [1]: 33.46% | Activity [2]: 9.18% | Activity [3]: 6.54% | Activity [4]: 3.27% | Activity [5]: 61.15% | Activity [6]: 58.79% | Activity [7]: 63.27% | Activity [8]: 1.82% | Activity [9]: 1.85% | Activity [10]: 1.85% | viability at 1.25 µM [11]: 82.6% | Activity [12]: 11.33% | Activity [13]: 5.18% | Activity [14]: 0.86% | viability at 2.5 µM [15]: 67.8% | Activity [16]: 20.14% | Activity [17]: 11.48% | Activity [18]: 0.52% | viability at 5 µM [19]: 40.6% | Activity [20]: 45.34% | Activity [21]: 12.1% | Activity [22]: 1.96% | inhibition in vivo at 30 mg/kg [23]: 55.6% | inhibition in vivo at 30 mg/kg [24]: 62.7% | Activity [25]: 25.9 g | Activity [26]: 25.9 g | IC50 [27]: 7.11 µM | IC50 [28]: 7.03 µM | IC50 [29]: 3.53 µM | IC50 [30]: 5.13 µM | IC50 [31]: 4.42 µM | IC50 [32]: 75.4 µM | Ratio IC50 [33]: 11 | Ratio IC50 [34]: 11 | Ratio IC50 [35]: 21.4 | Ratio IC50 [36]: 14.7 | Ratio IC50 [37]: 17.1 | Activity [38]: 29.67% | Activity [39]: 34.67%
